High-throughput results: PubChem, several laboratories
Hits are enriched below; roughly 2.1% of the tested compounds scored in any of these assays.
EBI2 antag = EBI2 (human) antagonism; hit rate 0.81% among 360,000; inhibition, % at 5 µM; EBI2 beta-arrestin recruitment, luminescence, 7a,25-OHC stimulated; in the data active means inhibition above about 38%;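 further: enzyme fragment complementation signal reports receptor beta-arrestin coupling in cells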
Target sequence (P32249 whole entry, looked up, the tested form may be a part): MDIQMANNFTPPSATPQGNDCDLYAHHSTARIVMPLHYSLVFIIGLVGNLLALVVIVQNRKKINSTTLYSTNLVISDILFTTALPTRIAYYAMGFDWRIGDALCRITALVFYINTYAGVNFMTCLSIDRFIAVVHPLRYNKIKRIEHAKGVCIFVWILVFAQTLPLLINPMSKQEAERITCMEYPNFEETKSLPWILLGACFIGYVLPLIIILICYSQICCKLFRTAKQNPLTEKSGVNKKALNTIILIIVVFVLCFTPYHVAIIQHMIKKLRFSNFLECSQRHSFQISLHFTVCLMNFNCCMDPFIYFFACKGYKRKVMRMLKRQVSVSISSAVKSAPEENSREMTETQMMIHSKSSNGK
HTR2A ag = activates the mouse 5-HT2A serotonin receptor; P35363; CHO-K1 mHTR2A beta-arrestin complementation, luminescence; percent of 30 µM serotonin response; activation, % at 7.6 µM; hit rate 0.66% among 360,000;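 active means activation above a run cutoff, the mean activation of all tested compounds plus 3 SD, cut at about 14% in these data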
CCR6 antag = antagonists of human CCR6 receptor. hit rate 0.49% among 340,000. inhibition, % at 20 µM. CHO-K1 CCR6 PathHunter beta-arrestin, luminescence, CCL20-stimulated;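 active means compounds whose inhibition of the agonist-driven luminescence signal at 20 µM reaches about 50%, limit read from the data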;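 further: cells stimulated with CCL20 at 14 nM final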
APJ antag = blocks the human apelin receptor APJ; inhibition, % at 20 µM; AID 2521; hit rate 0.32% among 330,000; P35414; CHO-K1 APJ beta-arrestin complementation, luminescence;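 active means inhibition above about 40% at 20 µM, limit read from the data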;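 further: cells challenged with 10 nM apelin-13 agonist together with compound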
APJ agonist = APJ receptor agonism. CHO-K1 APJ PathHunter beta-arrestin, luminescence; 0% DMSO wells, 100% apelin. hit rate 0.11% among 330,000. activation, % at 20 µM. AID 2520. P35414;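 active means activation more than six SD over the plate average, tested at 20 µM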
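Assay system – PathHunter CHO-K1 APJ (AGTRL-1) beta-arrestin reporter cells · Compound – one dose, 20 µM compound, 1% DMSO · Timing – compound 90 min 25 °C, reagent 1 h · Measured by – luminescence from split beta-galactosidase complementation, Galacton Star/Emerald II substrate · Measure – beta-arrestin recruitment to APJ as agonist activity, luminescent signal · Benchmarks – DMSO vs Apelin-13 10 nM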
CXCR6 block = blocks human CXCR6 beta-arrestin recruitment; O00574; CHO-K1 PathHunter CXCR6 beta-arrestin, luminescence; inhibition, % at 20 µM; hit rate 0.36% among 360,000; AID 602244; in the data active means inhibition above about 34%, passing the limit was not always enough;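 further: antagonist mode with CXCL16 agonist at 10 nM final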
Numbers stand for hits.

`O=C1C(Nc2ccccc2)=C(NS(=O)(=O)c2ccccc2)C(=O)c2ccccc21` gave EBI2 antag inactive, HTR2A ag inactive, CCR6 antag 50.2, APJ antag inactive, APJ agonist inactive and CXCR6 block inactive.
Screening Cc1ccc(C)c2sc(NC(=O)c3nc4ccccc4s3)nc12 returned EBI2 antag inactive, HTR2A ag inactive, CCR6 antag 50.6, APJ antag inactive, APJ agonist inactive and CXCR6 block inactive.
CCOC(=O)c1c(NC(=O)CSc2nnc(-c3c[nH]c4ccccc34)n2CC)sc2c1CCCC2 was read as EBI2 antag inactive, HTR2A ag inactive, CCR6 antag inactive, APJ antag inactive, APJ agonist inactive and CXCR6 block inactive.
CCOc1ccc(C(=O)NCCN2CCOCC2)cc1 was read as EBI2 antag inactive, HTR2A ag inactive, CCR6 antag inactive, APJ antag inactive, APJ agonist inactive and CXCR6 block inactive.
For O=c1c(Br)ccc(Br)cc1Br the results were EBI2 antag inactive, HTR2A ag inactive, CCR6 antag 110.5 and CXCR6 block 95.4.
O=C(Nc1ccc(Cl)cc1)N1CCCC1 was read as EBI2 antag inactive, HTR2A ag inactive, CCR6 antag inactive, APJ antag inactive, APJ agonist inactive and CXCR6 block inactive.
`Cc1cc(C)nc(SCc2cc(=O)c(OC(=O)c3ccc(Cl)c([N+](=O)[O-])c3)co2)n1` gave EBI2 antag inactive, HTR2A ag inactive, CCR6 antag inactive, APJ antag 58, APJ agonist inactive and CXCR6 block inactive.
For N#C/C(=C\c1cccc([N+](=O)[O-])c1)C(=O)NCc1ccc(Cl)cc1 the results were EBI2 antag inactive, HTR2A ag inactive and CXCR6 block 65.
For COC(=O)[C@]1(Cc2ccccc2)N[C@H](CN(C)C(=O)Nc2ccc(OC)cc2)[C@@H]2C(=O)N(C)C(=O)[C@@H]21 the results were EBI2 antag inactive, HTR2A ag inactive, CCR6 antag inactive, APJ antag inactive, APJ agonist inactive and CXCR6 block inactive.
`CCc1ccc(S(=O)(=O)/N=C2/C=C(Sc3ncn[nH]3)C(=O)c3ccccc32)cc1` gave EBI2 antag inactive, HTR2A ag inactive and CXCR6 block 54.
Screening COc1ccc(N2CCN(C(=O)CN(Cc3ccc(Cl)cc3)S(C)(=O)=O)CC2)cc1 returned EBI2 antag inactive, HTR2A ag inactive, CCR6 antag inactive, APJ antag inactive, APJ agonist inactive and CXCR6 block 71.
Screening O=C(CCNS(=O)(=O)c1ccc2c(c1)CCC(=O)N2)Nc1ccc(F)c(F)c1 returned EBI2 antag inactive, HTR2A ag inactive, CCR6 antag inactive, APJ antag inactive, APJ agonist inactive and CXCR6 block inactive.
`CC(C)NC(=O)C1(C)CCN1C(=O)c1cccc(Cl)c1` (stereo unspecified) gave EBI2 antag inactive, HTR2A ag inactive and CXCR6 block inactive.
`COc1ccc(S(=O)(=O)N(C)C[C@H]2Oc3c(NC(=O)Nc4ccc(C(F)(F)F)cc4)cccc3C(=O)N([C@H](C)CO)C[C@@H]2C)cc1` gave EBI2 antag inactive, HTR2A ag inactive, CCR6 antag inactive, APJ antag inactive, APJ agonist inactive and CXCR6 block inactive.
Screening O=C(Nc1ccccc1Cc1ccccc1)c1ccccc1NS(=O)(=O)c1ccc(Cl)s1 returned EBI2 antag inactive, HTR2A ag inactive, CCR6 antag inactive, APJ antag inactive, APJ agonist inactive and CXCR6 block inactive.
Screening CC1(C)CC(=O)C2=C(C1)Nc1ccccc1N=C2 returned APJ antag 57.9 and APJ agonist inactive.
For CC1(C)CC(=O)C(C(=O)Cc2ccccc2[N+](=O)[O-])C(=O)C1 the results were EBI2 antag inactive, HTR2A ag inactive, CCR6 antag inactive, APJ antag inactive, APJ agonist inactive and CXCR6 block inactive.
O=[N+]([O-])c1ccc(O)c(/C=N\N=C2c3ccccc3-c3ccccc32)c1 was read as EBI2 antag inactive, HTR2A ag inactive, CCR6 antag 56, APJ antag inactive, APJ agonist inactive and CXCR6 block inactive.
Clc1cc(Cl)c(Cl)c(Cl)c1Cl was read as EBI2 antag inactive, HTR2A ag inactive, CCR6 antag inactive, APJ antag inactive, APJ agonist inactive and CXCR6 block inactive.
CCCN(CCC)C(=O)c1cc([N+](=O)[O-])cc2c1-c1ccc([N+](=O)[O-])cc1C2=C(C#N)C#N was read as CCR6 antag 66, APJ antag inactive and APJ agonist inactive.
Cc1ccc(-c2nc(CN(C)C(C3CC3)C3CC3)c(C)o2)cc1 was read as EBI2 antag inactive, HTR2A ag inactive, CCR6 antag inactive, APJ antag inactive, APJ agonist inactive and CXCR6 block inactive.
`CN1CCN(c2nc(C#N)cc(-c3ccccc3)n2)CC1` gave EBI2 antag inactive, HTR2A ag inactive, CCR6 antag inactive, APJ antag inactive, APJ agonist inactive and CXCR6 block inactive.
O=C(NCCc1c[nH]c2ccccc12)C(=O)NCC(c1ccco1)N1CCN(c2ccccc2F)CC1 (stereo unspecified) was read as EBI2 antag 58, HTR2A ag inactive, CCR6 antag inactive, APJ antag inactive, APJ agonist inactive and CXCR6 block inactive.
O=C(NCc1cccnc1)c1ccc(-c2ccc(Cl)cc2)o1 was read as EBI2 antag inactive, HTR2A ag inactive, CCR6 antag inactive, APJ antag inactive, APJ agonist inactive and CXCR6 block inactive.
`CC(C)(C)c1ccc(OCC(=O)NNC(=S)NC(=O)c2ccco2)c(Br)c1` gave EBI2 antag inactive, HTR2A ag inactive, CCR6 antag 55.6, APJ antag inactive, APJ agonist inactive and CXCR6 block inactive.
`CC(OC(=O)c1ccccc1)C(=O)NCc1ccco1` (stereo unspecified) gave EBI2 antag inactive, HTR2A ag inactive, CCR6 antag inactive, APJ antag inactive, APJ agonist inactive and CXCR6 block inactive.
Screening O=C(COC(=O)Cc1ccc(F)cc1)NC1CCCC1 returned EBI2 antag inactive, HTR2A ag 21, CCR6 antag inactive, APJ antag inactive, APJ agonist inactive and CXCR6 block inactive.
For COC(=O)c1cc(C(=O)Nc2cc(C)ccn2)cc([N+](=O)[O-])c1 the results were EBI2 antag inactive, HTR2A ag 15, CCR6 antag inactive, APJ antag inactive, APJ agonist inactive and CXCR6 block inactive.
Screening CS(=O)(=O)N(CC(=O)N1CCN(c2ccccc2)CC1)c1cc(C(F)(F)F)ccc1Cl returned EBI2 antag 46, HTR2A ag inactive, CCR6 antag inactive, APJ antag inactive, APJ agonist inactive and CXCR6 block inactive.
For Cc1ccc(NC(=S)N2CCN(c3ccccn3)CC2)cc1C the results were EBI2 antag inactive, HTR2A ag inactive, CCR6 antag inactive, APJ antag inactive, APJ agonist inactive and CXCR6 block inactive.
